High-throughput results (PubChem BioAssay)
In the library only some 2.5% were active in any assay of this set; here they are far more common.
PMI act hi M6P = human PMI activators, high substrate, primary screen, biochemical, fluorescence intensity, near-saturating mannose 6-phosphate. activation factor at 20 µM. AID 1216, 2008. actives 0.34% (n = 190,000). Mannose-6-phosphate isomerase (Homo sapiens), P34949. coupled PMI enzyme assay, resazurin fluorescence, 20 min; hits give high values; 1 = untreated enzyme, 0 = substrate-free blank;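 active = activation factor of 2 or more at 20 µM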
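Test system: human phosphomannose isomerase with PGI, G6PDH, diaphorase coupling enzymes / Doses: 20 µM compound, 1% DMSO / Times: enzyme reaction with compound 20 min at room temperature / Measured by: Diaphorase-driven resazurin-to-resorufin fluorescence, excitation 544, emission 590 nm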
FLuc inhib CS = firefly luciferase enzyme inhibitors, primary screen, artefact control for luciferase-based inhibitor screens, biochemical, luminescence, ATPLite; 10 min; inhibition, % at 10 µM; actives 1.5% (n = 200,000);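 active = inhibition above about 50% when tested at 10 µM, limit read from the data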
Target sequence (P08659 whole entry, looked up): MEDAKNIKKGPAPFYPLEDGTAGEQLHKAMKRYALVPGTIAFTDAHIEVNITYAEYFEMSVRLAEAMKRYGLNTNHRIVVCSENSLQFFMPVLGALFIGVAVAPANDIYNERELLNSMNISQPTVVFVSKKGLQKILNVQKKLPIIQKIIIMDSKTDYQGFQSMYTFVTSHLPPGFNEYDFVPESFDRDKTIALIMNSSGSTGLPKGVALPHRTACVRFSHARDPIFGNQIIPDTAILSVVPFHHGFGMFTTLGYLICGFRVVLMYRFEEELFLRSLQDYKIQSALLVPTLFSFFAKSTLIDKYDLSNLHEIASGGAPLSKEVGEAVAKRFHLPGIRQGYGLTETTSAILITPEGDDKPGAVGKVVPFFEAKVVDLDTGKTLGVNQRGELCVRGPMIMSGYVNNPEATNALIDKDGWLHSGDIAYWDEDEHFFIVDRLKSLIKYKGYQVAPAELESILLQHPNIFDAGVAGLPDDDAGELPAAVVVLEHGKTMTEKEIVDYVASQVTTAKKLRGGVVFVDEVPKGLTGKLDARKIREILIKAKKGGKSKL
PMI activator = activators of human PMI, primary screen, biochemical, fluorescence intensity, near-Km mannose 6-phosphate; Mannose-6-phosphate isomerase (Homo sapiens), P34949; purified human PMI, coupled resazurin fluorescence, 20 min; hits give high values; 1 = vehicle control, 0 substrate-free wells; activation factor at 20 µM; actives 0.005% (n = 190,000);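 active = activation factor of 2 or more at 20 µM, relative to plate controls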
Diaphorase inh = diaphorase inhibitors and chemical oxidizers, primary screen, counter-screen for diaphorase-coupled primary assays, biochemical, uHTS, resorufin fluorescence. AID 1217, 2008. actives 0.69% (n = 190,000). inhibition, % at 20 µM. diaphorase resazurin-to-resorufin fluorescence, NADH, 16 min; bacterial (C. kluyveri) enzyme, not human;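 active = primary screen inhibition at 20 µM above a set limit, cut at about 50% in these data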;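 note: plate controls were DMSO with full reaction for no effect and wells lacking NADH for full effect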
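Test system: bacterial diaphorase enzyme (C. kluyveri); Quantity: 0.14 U/mL diaphorase, enzyme working solution; Times: reaction incubation of 16 min at room temperature; Measured by: fluorescence of resorufin formed from resazurin, Ex 544/Em 590 nm; Benchmarks: positive control minus NADH, DMSO neutral control.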
FLuc act counter = FLuc activators, initial screening, artefact control for FLuc-dependent activation tests, biochemical, ATPlite luminescence. Luciferin 4-monooxygenase (Photinus pyralis), P08659. ATPlite luciferase biochemical, 10 min; 0 = ATP-free wells, 1 = DMSO control. activation factor at 10 µM. 200,000 tested, under 10 active. AID 1027, 2008;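 active = luciferase activation factor, scaled between plate controls, of at least 2 with compound at 10 µM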
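System: Luciferase/luciferin detection reagent, cell-free biochemical luciferase assay | Medium: PBS buffer for ATP | Dosing: Test compounds dosed from 2 mM stocks in 100% DMSO | Timing: 10 min at ambient temperature | Signal: Luminescence measurement of luciferase light output | Evaluation: Luciferase activation, seen as luminescence increase over controls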
Diaphorase act = compounds boosting diaphorase resazurin reduction – biochemical, uHTS, resorufin fluorescence, counter-screen for diaphorase-coupled primary assays, primary screen; Diaphorase/resazurin coupled assay, 16 min; hits give high values; 1 = vehicle wells, 0 = NADH-free wells; activation factor at 20 µM; actives 0.005% (n = 190,000); AID 1229, 2008;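 active = diaphorase activity raised at least twofold by the compound at 20 µM; inactive = activation factor below 2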
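Material: purified diaphorase enzyme from Clostridium kluyveri; Also added: 0.114 mM NADH and 0.1 mM resazurin, final amounts; Doses: single compound dose of 20 µM, 1% DMSO final; Times: 16 min enzyme reaction, ambient temperature; Detection: resorufin fluorescence, excitation 544 nm, emission 590 nm; Measure: increased resorufin signal from activators or reducing compounds.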
* hit, by the source's call.

SMILES	PMI act hi M6P	FLuc inhib CS	PMI activator	Diaphorase inh	FLuc act counter	Diaphorase act
CC(C)COCc1ccc(O)c2ncccc12	0.9	-4.7	0.7	55.1*	1	0.4
CCOc1cccc(NC(=O)c2cccc(F)c2)c1	1	-6.0	1	2.0	1.1	1
COc1ccccc1N1CCN(Cc2cc(Br)c(O)c3ncccc23)CC1	0.6	-10.2	0.7	58.2*	1.1	0.4
COc1cc(NC(=O)COc2ccc(-n3ccnc3)cc2)cc(OC)c1	0.9	-2.4	0.9	1.5	1	1
O=C(CN1C(=O)NC2(CCSC2)C1=O)N1CCN(c2ccc(F)cc2)CC1 (configuration not stated)	2.1*	-3.9	1.6	14.1	1	0.9
OCCN1CCN(Cc2cc(Cl)c3cccnc3c2O)CC1	0.5	-1.9	0.5	68.7*	1	0.3
C/C(=N\Nc1ccc(Cl)c(Cl)c1)c1ccc(-n2ccnc2)cc1	2.6*	-3.0	1.7	5.2	1	0.9
Cc1ccccc1NC(=S)Nc1cccc2cnccc12	0.3	-5.7	0.4	52.1*	1.1	0.5
c1ccc2c(c1)Cn1nnnc1-2	1	-3.8	1	-4.5	1	1
Oc1ccc2ccccc2c1C=Nc1ccc(Cl)cn1	0.2	0.4	0.4	61.5*	1	0.4
CN(Cc1nccn1C)C(=O)CC1C(=O)NCCN1Cc1ccccc1C(F)(F)F (configuration not stated)	1	-8.0	1.1	13.2	1.1	0.9
C=CCn1c(C)nc2ccccc2c1=O	0.9	-1.3	0.9	11.9	1	0.9
Cc1c(C(=O)/C=C/c2cccs2)oc2ccc(F)cc12	1	84.5*	0.9	8.5	0.2	0.9
CC(=O)Nc1ccc2nc(-c3ccccc3)cn2c1	0.8	70.0*	1.1	19.5	0.3	0.8
COc1ccc(/C=N/n2cc(-c3ccccc3)nc2N)cc1	1	0.2	0.9	-1.6	1	1
O=C(N/N=C/c1ccc([N+](=O)[O-])cc1)c1[nH]ncc1Br	1	59.6*	1	0.0	0.4	1
COc1cccc(/C=N/Nc2ncnc(Cl)c2N)c1O	1.1	68.5*	1	14.8	0.3	0.9
O=c1c2c(nc3cc(-c4ccc(Cl)cc4)[nH]n13)CCS2	1	59.8*	0.9	16.7	0.4	0.8
Cc1cccc(N=C/C(C(=O)C(F)(F)F)=C(\O)c2ccco2)c1	1.3	23.5	1.3	-3.2	0.8	1
Cc1ccc(CN2C(=O)C(C)(C)Oc3ccc(C(=O)N4CCCCC4)cc32)cc1	1	-11.6	1	17.6	1.1	0.8
Cc1cc(C)c2nc(SC3CCOC3=O)cc(C)c2c1 (configuration not stated)	2.5*	0.8	1.5	6.4	1	0.9
COC(=O)N/N=C/c1ccc(Oc2ccccc2)cc1	0.9	36.7	0.9	12.6	0.6	0.9
Cc1ccc(Nc2nc3ccccc3s2)c(C)c1	0.8	65.6*	1	22.4	0.3	0.8
Cc1ccc(N=Nc2c(N)[nH]n3c(=O)cc(C)nc23)cc1	0.6	7.8	0.8	20.9	0.9	0.8
Cc1ccc(C)c(NC(=O)C(Sc2nnc(-c3cccs3)o2)c2ccccc2)c1 (configuration not stated)	1.1	-6.7	0.9	13.3	1.1	0.9
SMILES	PMI act hi M6P	FLuc inhib CS	PMI activator	Diaphorase inh	FLuc act counter	Diaphorase act
CCOc1cccc(-c2nc3cc(C)ccc3o2)c1	0.9	68.2*	0.9	24.4	0.3	0.8
O=C(Nc1ccc(N2CCCCC2)c(C(=O)O)c1)c1ccco1	1	-4.6	0.9	8.8	1	0.9
COc1cc(NC(=S)N2CCC(C(N)=O)CC2)c(OC)cc1Cl	1	-8.9	1	54.8*	1.1	0.5
CCN(CC)c1ccc2c(c1)CCCN2	1.1	-2.4	0.9	59.4*	1	0.4
N#Cc1c(Cl)nsc1NN	1.7	0.4	1.4	11.0	1	0.9
O=c1[nH]c(N/N=C/c2ccc(O)cc2)nc2ccccc12	1.1	56.5*	1.2	7.0	0.4	0.9
Cc1cc2ncc(-c3ncc(C(F)(F)F)cc3Cl)cn2n1	0.9	73.4*	0.9	10.2	0.3	0.9
Cc1cc([N+](=O)[O-])nn1CCCC(=O)N1CCN(c2ccccc2)CC1	0.9	-7.1	1	9.6	1.1	0.9
c1cc2cn[nH]c2cc1NC1CCCCCC1	0.4	1.1	0.4	72.2*	1	0.3
O=C(CSc1nnc(COc2ccc(Cl)cc2)o1)N1CCOCC1	1.2	-0.1	1.2	-16.5	1	1.2
COC(=O)C(Cc1ccc(O)cc1)NC(=O)c1ccccc1 (configuration not stated)	1	18.9	0.9	10.1	0.8	0.9
Cc1cc(Cl)ccc1OCc1cn2cccnc2n1	1	47.8	1	2.2	0.5	1
Clc1ccccc1OCc1nc(-c2ccc(Br)o2)no1	0.8	1.3	0.8	26.1	1	0.7
COC(=O)c1ccc(-c2nc3cc(Cl)c(N)cc3s2)cc1	0.8	84.8*	0.8	10.8	0.2	0.9
CC(Sc1ccc2c(c1)OCCO2)C(=O)Nc1ncc(Cl)cc1Cl (configuration not stated)	1.1	-5.3	1	64.3*	1.1	0.4
C=CCc1cccc2cc(C(=O)Nc3ccc(F)cc3)c(=O)oc12	1.1	-6.6	1	1.6	1.1	1
CCOc1ccc(NC(=O)C(c2ccccn2)N(C(=O)CCl)c2ccc(OCC)cc2)cc1 (configuration not stated)	0.8	5.2	0.6	53.5*	0.9	0.5
COc1ccc(/C=N/NC(=O)Cn2cnc3ccccc3c2=O)cc1OC	0.9	-5.1	1	12.2	1.1	0.9
O=S1(=O)N=C(Oc2cccc3ccccc23)c2ccccc21	0.5	-3.7	0.8	26.6	1	0.7
